Measured values from ChEMBL document CHEMBL1126018, “Syntheses and 5-HT2 antagonist activity of bicyclic 1,2,4-triazol-3(2H)-one and 1,3,5-triazine-2,4(3H)-dione derivatives” (J Med Chem, 1992).

Key:
Mus musculus [1] = test: The inhibition of compound was measured for 8 min in head twitches of mice induced by 5-HTP(100 mg/kg, ip) at the dose of 1 mg/kg; type: functional
In short: (§1)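 Mice received drug orally 1 h before 5-HTP (100 mg/kg ip). Head twitches were counted for 5 or 8 min, starting 30 min after 5-HTP. Results are % inhibition versus controls (n = 6), with n = 4 per treated dose.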

[2] = biological target: T1, Adrenergic receptor alpha-1 (Rattus norvegicus) (UniProt P15823+P23944+P43140); test: In vivo inhibitory activity in rats against elevation of blood pressure caused by phenylephrine (30 ug/kg, iv) through alpha-1 receptor after 1 hr of oral administration at the dose of 10 mg/kg; type: functional, organism-based; parameters: dose 10 mg/kg
In short: (§2)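 Male SD rats under urethane (1 g/kg ip) and alpha-chloralose (80 mg/kg ip). Blood pressure recorded via carotid catheter and transducer, iv dosing via venous catheter. After oral drug or vehicle, phenylephrine 30 μg/kg iv. The pressor rise was expressed as % inhibition, mean ± SEM.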

Mus musculus [3] = test: The inhibition of compound was measured for 5 min in head twitches of mice induced by 5-HTP(100 mg/kg, ip) at the dose of 10 mg/kg; type: functional; in short: as §1
[4] = biological target: T2, Serotonin 2 (5-HT2) receptor (Rattus norvegicus) (UniProt P30994+P08909+P14842); test: In vivo inhibitory activity of 3 mg/kg compound in rats against elevation of BP caused by 5-HT (300 ug/kg, iv) through 5-hydroxytryptamine 2 receptor 1 hr after oral administration; type: functional, organism-based; parameters: dose 3 mg/kg
In short: (§3)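 Male SD rats anesthetized with urethane (1 g/kg ip) plus alpha-chloralose (80 mg/kg ip). Carotid arterial catheter to a pressure transducer, venous catheter for injection. After oral drug or vehicle, 5-HT 300 μg/kg iv. The pressor phase following the brief hypotensive phase was measured and expressed as % inhibition, mean ± SEM.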

Mus musculus [5] = test: The inhibition of compound was measured for 5 min in head twitches of mice induced by 5-HTP(100 mg/kg, ip) at the dose of 3 mg/kg; type: functional; in short: as §1
Mus musculus [6] = test: The inhibition of compound was measured for 8 min in head twitches of mice induced by 5-HTP(100 mg/kg, ip) at the dose of 0.3 mg/kg; type: functional; in short: as §1
[7] = biological target: T3, Adrenergic receptor alpha-1 (Rattus norvegicus, UniProt P15823+P23944+P43140); test: In vitro antagonistic activity tested against the contraction induced by phenylephrine through Alpha-1 adrenergic receptor in rat thoracic aortic strips; type: functional
T3 sequence (P15823 whole entry): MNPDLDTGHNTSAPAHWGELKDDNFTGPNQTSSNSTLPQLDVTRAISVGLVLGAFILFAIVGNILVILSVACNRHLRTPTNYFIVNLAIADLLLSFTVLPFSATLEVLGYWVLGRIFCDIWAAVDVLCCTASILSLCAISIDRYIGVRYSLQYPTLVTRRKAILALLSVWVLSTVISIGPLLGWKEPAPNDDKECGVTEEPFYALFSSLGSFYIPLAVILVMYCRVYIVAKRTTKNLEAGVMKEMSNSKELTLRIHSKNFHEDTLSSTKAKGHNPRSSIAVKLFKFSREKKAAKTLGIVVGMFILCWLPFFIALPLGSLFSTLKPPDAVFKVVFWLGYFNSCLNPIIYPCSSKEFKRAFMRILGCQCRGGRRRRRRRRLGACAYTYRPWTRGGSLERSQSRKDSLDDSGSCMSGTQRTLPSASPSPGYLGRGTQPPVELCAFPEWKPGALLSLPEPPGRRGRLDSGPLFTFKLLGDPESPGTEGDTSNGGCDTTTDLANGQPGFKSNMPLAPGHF
T3 sequence (P23944 whole entry): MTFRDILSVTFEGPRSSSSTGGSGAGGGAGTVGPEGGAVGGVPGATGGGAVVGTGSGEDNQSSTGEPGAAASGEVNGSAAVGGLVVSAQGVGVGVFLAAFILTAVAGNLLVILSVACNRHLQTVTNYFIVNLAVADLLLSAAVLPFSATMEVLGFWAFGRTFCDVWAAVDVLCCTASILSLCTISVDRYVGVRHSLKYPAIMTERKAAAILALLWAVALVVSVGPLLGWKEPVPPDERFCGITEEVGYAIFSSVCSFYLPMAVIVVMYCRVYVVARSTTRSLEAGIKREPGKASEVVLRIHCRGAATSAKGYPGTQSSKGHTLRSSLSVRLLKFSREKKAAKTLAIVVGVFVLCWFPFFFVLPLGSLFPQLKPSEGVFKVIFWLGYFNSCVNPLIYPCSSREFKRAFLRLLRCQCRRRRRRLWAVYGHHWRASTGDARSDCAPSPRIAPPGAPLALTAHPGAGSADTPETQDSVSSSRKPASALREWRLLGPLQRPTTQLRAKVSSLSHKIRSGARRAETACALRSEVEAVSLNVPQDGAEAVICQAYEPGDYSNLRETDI
T3 sequence (P43140 whole entry): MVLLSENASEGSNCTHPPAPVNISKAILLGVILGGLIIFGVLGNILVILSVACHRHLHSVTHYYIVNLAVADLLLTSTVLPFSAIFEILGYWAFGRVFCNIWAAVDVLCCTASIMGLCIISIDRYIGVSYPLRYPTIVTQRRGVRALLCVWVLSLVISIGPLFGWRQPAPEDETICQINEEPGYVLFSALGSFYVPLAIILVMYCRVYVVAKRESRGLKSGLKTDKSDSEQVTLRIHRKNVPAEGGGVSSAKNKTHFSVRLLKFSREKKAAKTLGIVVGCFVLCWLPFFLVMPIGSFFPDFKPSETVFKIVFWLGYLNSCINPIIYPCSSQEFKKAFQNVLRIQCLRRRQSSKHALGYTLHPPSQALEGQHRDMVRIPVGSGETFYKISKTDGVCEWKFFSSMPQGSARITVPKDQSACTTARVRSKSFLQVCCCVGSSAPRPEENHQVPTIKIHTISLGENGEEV
In short: (§4)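 Rat thoracic aortic strips, isometric tension; equilibrated 120 min, primed with 60 mM KCl. Cumulative phenylephrine (0.01-10 μM) curve, wash, 1 h later second cumulative curve with test drug present. pA2 from the concentration-response curves where blockade is competitive (otherwise noncompetitive); single determination.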

[8] = biological target: T2, Serotonin 2 (5-HT2) receptor (Rattus norvegicus); test: In vivo inhibitory activity of 10 mg/kg compound in rats against elevation of BP caused by 5-HT (300 ug/kg, iv) through 5-hydroxytryptamine 2 receptor 3h after oral administration; type: functional, organism-based; parameters: dose 10 mg/kg; in short: as §3
Mus musculus [9] = test: The inhibition of compound was measured for 8 min in head twitches of mice induced by 5-HTP(100 mg/kg, ip) at the dose of 0.1 mg/kg; type: functional; in short: as §1
[10] = biological target: T2, Serotonin 2 (5-HT2) receptor (Rattus norvegicus); test: In vivo inhibitory activity of 3 mg/kg compound in rats against elevation of BP caused by 5-HT (300 ug/kg, iv) through 5-hydroxytryptamine 2 receptor 3h after oral administration; type: functional, organism-based; parameters: dose 3 mg/kg; in short: as §3
[11] = biological target: T1, Adrenergic receptor alpha-1 (Rattus norvegicus); test: In vivo inhibitory activity in rats against elevation of blood pressure caused by phenylephrine (30 ug/kg, iv) through Alpha-1 adrenergic receptor, after 1 hr oral administration at dose of 10 mg/kg; type: functional, organism-based; parameters: dose 10 mg/kg; in short: as §2
Mus musculus [12] = test: The inhibition of compound was measured for 5 min in head twitches of mice induced by 5-HTP(100 mg/kg, ip) at the dose of 1 mg/kg; type: functional; in short: as §1
[13] = biological target: T2, Serotonin 2 (5-HT2) receptor (Rattus norvegicus); test: In vivo inhibitory activity of 10 mg/kg compound in rats against elevation of BP caused by 5-HT (300 ug/kg, iv) through 5-hydroxytryptamine 2 receptor 1 hr after oral administration; type: functional, organism-based; parameters: dose 10 mg/kg; in short: as §3
[14] = biological target: T4, Serotonin 2 (5-HT2) receptor (Rattus norvegicus, UniProt P30994+P08909+P14842); test: In vitro antagonistic activity against the contraction induced by 5-HT through 5-HT2 receptor in rat thoracic aortic strips; type: functional
In short: as §4, with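 “5-HT (0.1-100” for “phenylephrine (0.01-10”, “cumulative 5-HT” for “cumulative”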

[15] = biological target: T4, Serotonin 2 (5-HT2) receptor; test: (§5) In vitro antagonistic activity against the contraction induced by 5-HT through 5-hydroxytryptamine 2 receptor in rat thoracic aortic strips; type: functional
In short: as §4, with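 “5-HT (0.1-100” for “phenylephrine (0.01-10”, “cumulative 5-HT” for “cumulative”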

[16] = biological target: T4, Serotonin 2 (5-HT2) receptor; test: In vitro antagonistic activity tested against the contraction induced by 5-HT through 5-hydroxytryptamine 2 receptor in rat thoracic aortic strips; type: functional
[17] = biological target: T2, Serotonin 2 (5-HT2) receptor (Rattus norvegicus); test: as §5; type: functional; conditions: concentration not given here
In short: as §4, with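 “5-HT (0.1-100” for “phenylephrine (0.01-10”, “cumulative 5-HT” for “cumulative”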

[18] = biological target: T1, Adrenergic receptor alpha-1 (Rattus norvegicus); test: In vitro antagonistic activity against the contraction induced by phenylephrine through Alpha-1 adrenergic receptor in rat thoracic aortic strips; type: functional; conditions: concentration not given here; in short: as §4
[19] = biological target: T1, Adrenergic receptor alpha-1 (Rattus norvegicus); test: In vivo inhibitory activity in rats against elevation of blood pressure caused by phenylephrine (30 ug/kg, iv) through alpha-1 receptor after 3h of oral administration at the dose of 10 mg/kg; type: functional, organism-based; parameters: dose 10 mg/kg; in short: as §2
Mus musculus [20] = test: The inhibition of compound was measured for 5 min in head twitches of mice induced by 5-HTP(100 mg/kg, ip) at the dose of 30 mg/kg; type: functional; in short: as §1
[21] = biological target: T3, Adrenergic receptor alpha-1; test: In vitro antagonistic activity against the contraction induced by phenylephrine through alpha-1 receptor in rat thoracic aortic strips; type: functional; in short: as §4
[22] = system: Serotonin 2 (5-HT2) receptor (Rattus norvegicus); test: In vivo inhibitory activity in rats against elevation of blood pressure caused by 5-HT (300 ug/kg, iv) through 5-HT2 receptor after 3h of oral administration at the dose of 3 mg/kg
[23] = biological target: T1, Adrenergic receptor alpha-1 (Rattus norvegicus); test: In vivo inhibitory activity in rats against elevation of blood pressure caused by phenylephrine (30 ug/kg, iv) through Alpha-1 adrenergic receptor after 1 hr of oral administration at the dose of 10 mg/kg; type: functional, organism-based; parameters: dose 10 mg/kg; in short: as §2

T2 sequence (P08909 whole entry, looked up): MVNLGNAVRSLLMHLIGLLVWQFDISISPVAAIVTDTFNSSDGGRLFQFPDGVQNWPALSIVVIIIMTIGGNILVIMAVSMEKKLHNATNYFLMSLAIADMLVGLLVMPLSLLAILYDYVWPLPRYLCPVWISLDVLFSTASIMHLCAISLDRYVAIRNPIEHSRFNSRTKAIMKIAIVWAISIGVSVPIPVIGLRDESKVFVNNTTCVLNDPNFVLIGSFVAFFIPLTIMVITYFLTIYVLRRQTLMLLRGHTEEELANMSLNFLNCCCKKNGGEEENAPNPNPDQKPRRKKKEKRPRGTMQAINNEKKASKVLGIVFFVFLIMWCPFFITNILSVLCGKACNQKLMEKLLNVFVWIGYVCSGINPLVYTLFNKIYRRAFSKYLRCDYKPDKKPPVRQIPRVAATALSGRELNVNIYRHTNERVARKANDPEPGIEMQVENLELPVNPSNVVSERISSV
T2 sequence (P14842 whole entry, looked up): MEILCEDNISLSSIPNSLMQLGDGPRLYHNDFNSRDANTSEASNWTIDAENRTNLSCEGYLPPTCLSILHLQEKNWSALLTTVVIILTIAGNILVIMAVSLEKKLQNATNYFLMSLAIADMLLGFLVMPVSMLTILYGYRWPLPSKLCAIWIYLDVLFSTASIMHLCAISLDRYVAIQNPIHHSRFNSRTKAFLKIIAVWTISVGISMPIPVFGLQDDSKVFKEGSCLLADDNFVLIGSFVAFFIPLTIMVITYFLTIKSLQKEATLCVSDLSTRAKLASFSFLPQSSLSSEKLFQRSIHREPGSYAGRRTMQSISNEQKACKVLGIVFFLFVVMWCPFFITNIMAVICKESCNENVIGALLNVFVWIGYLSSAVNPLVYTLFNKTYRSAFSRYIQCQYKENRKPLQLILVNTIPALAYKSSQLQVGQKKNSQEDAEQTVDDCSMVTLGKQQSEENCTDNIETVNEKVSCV
T2 sequence (P30994 whole entry, looked up): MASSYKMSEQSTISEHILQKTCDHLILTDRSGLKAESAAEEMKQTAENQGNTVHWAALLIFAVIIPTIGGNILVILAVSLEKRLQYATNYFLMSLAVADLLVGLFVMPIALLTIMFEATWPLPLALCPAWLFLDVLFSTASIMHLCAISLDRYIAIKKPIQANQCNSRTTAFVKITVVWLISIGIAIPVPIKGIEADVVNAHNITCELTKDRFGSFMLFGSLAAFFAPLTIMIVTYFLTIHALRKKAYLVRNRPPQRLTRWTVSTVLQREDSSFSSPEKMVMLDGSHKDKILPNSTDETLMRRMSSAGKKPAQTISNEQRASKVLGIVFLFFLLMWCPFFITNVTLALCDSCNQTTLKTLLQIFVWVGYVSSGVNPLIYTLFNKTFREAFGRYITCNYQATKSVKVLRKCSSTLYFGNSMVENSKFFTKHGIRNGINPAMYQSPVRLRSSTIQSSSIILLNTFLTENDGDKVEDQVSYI

SMILES | inhibition in vivo at 1 mg/kg (Mus musculus [1]) | inhibition [2] | inhibition in vivo at 10 mg/kg (Mus musculus [3]) | inhibition [4] | inhibition in vivo at 3 mg/kg (Mus musculus [5]) | inhibition in vivo at 0.3 mg/kg (Mus musculus [6]) | pA2 [7] | inhibition [8] | inhibition in vivo at 0.1 mg/kg (Mus musculus [9]) | inhibition [10] | inhibition [11] | inhibition [13] | pA2 [16] | inhibition [17] | other results
O=C(c1ccc(F)cc1)C1CCN(CCn2c(=O)[nH]c3ccccc3c2=O)CC1 [KETANSERIN] | 93% | 91% | 100% | 96% | 92% | 88% | 7.8 | 100% | 49% | 84% | 91% |  |  |  | 
Cc1nc2sccn2c(=O)c1CCN1CCC(=C(c2ccc(F)cc2)c2ccc(F)cc2)CC1 [RITANSERIN] |  |  | 100% |  | 95% |  | 7.5 |  |  |  | 7% |  |  |  | inhibition in vivo at 1 mg/kg (Mus musculus [12]): 80%
O=c1n(CCN2CCC(=C(c3ccc(F)cc3)c3ccc(F)cc3)CC2)nc2ccccn12 |  |  |  |  |  |  | 6.6 |  |  |  | 6% | 58% |  |  | pA2 [14]: 7
O=C(c1ccc(Cl)cc1)C1CCN(CCn2nc3n(c2=O)CCCC3)CC1 |  |  |  |  |  |  | 7.2 |  |  |  | 16% | 83% |  |  | pA2 [15]: 7.2
O=C(c1ccc(F)cc1)C1CCN(CCn2c(=O)nc3n(c2=O)CCCC3)CC1 | 81% | 33% | 80% | 93% | 67% | 59% | 6.9 | 90% | 49% | 83% | 33% |  | 8.1 | 93% | 
O=c1n(CCN2CCC(=C(c3ccc(F)cc3)c3ccc(F)cc3)CC2)nc2n1CCCC2 |  |  | 55% | 76% | 13% |  |  | 87% |  | 78% |  |  | 8.6 | 96% | inhibition [18]: 14%; inhibition [19]: 4%; inhibition in vivo at 30 mg/kg (Mus musculus [20]): 85%; pA2 [21]: 7; inhibition [22]: 11%; inhibition [23]: 14%
